# Results taken from ChEMBL document CHEMBL4689842, “EUbOPEN Chemogenomics Library wave 1” (2021).
# System: Fibroblast
# Assay: Multiplex assay against human fibroblast
# Format: toxicity, cell-based
# Procedure, shortened: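 Four dyes were applied at seeding to live cells: Hoechst33342, BioTracker Green Microtubule Cytoskeleton Dye, MitoTracker Red and Annexin V Alexa Fluor 680. Imaging after compound addition used a CQ1 microscope at 37°C and 5% CO2. CellPathfinder machine-learning gating then sorted cells into Hoechst high-intensity objects or normal cells, normal cells into healthy, pyknosed or fragmented nuclei, and pyknosed cells into mitotic or apoptotic, with tubulin, mitochondrial-mass and membrane-permeability phenotypes given as per cents of healthy-nucleus cells.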
# [1] = 12 h, 1 µM, compound concentration 1 uM, replicate 1
# [2] = 12 h, 1 µM, compound concentration 1 uM, replicate 2
# [3] = 12 h, 10 µM, compound concentration 10 uM, replicate 1
# [4] = 12 h, 10 µM, compound concentration 10 uM, replicate 2
# [5] = 24 h, 1 µM, compound concentration 1 uM, replicate 1
# [6] = 24 h, 1 µM, compound concentration 1 uM, replicate 2
# [7] = 24 h, 10 µM, compound concentration 10 uM, replicate 1
# [8] = 24 h, 10 µM, compound concentration 10 uM, replicate 2
# [9] = 48 h, 1 µM, compound concentration 1 uM, replicate 1
# [10] = 48 h, 1 µM, compound concentration 1 uM, replicate 2
# [11] = 48 h, 10 µM, compound concentration 10 uM, replicate 1
# [12] = 48 h, 10 µM, compound concentration 10 uM, replicate 2
structure (smiles),measurement,setting,value
COC(=O)C1=C(C)NC(C)=C(C(=O)OCCCN2CCC(c3ccccc3)(c3ccccc3)CC2)[C@H]1c1cccc([N+](=O)[O-])c1 [NIGULDIPINE],Population Apoptotic (%),[1],65%
same,Population Fragmented Nuclei (%),[1],17%
same,Population Healthy Nuclei (%),[1],45%
same,Population Hoechst High Intensity Objects (%),[1],12%
same,Population Membrane Permeable-Phenotype (%),[1],2%
same,Population Mitochondria Different-Phenotype (%),[1],85%
same,Population Mitotic Cells (%),[1],34%
same,Population Normal (%),[1],87%
same,Population Pyknosed Nuclei (%),[1],36%
same,Population Tubulin-Different-Phenotype (%),[1],100%
same,Total Cell Count,[1],99
same,Population Apoptotic (%),[2],91%
same,Population Fragmented Nuclei (%),[2],6%
same,Population Healthy Nuclei (%),[2],78%
same,Population Hoechst High Intensity Objects (%),[2],9%
same,Population Membrane Permeable-Phenotype (%),[2],66%
same,Population Mitochondria Different-Phenotype (%),[2],100%
same,Population Mitotic Cells (%),[2],8%
same,Population Normal (%),[2],90%
same,Population Pyknosed Nuclei (%),[2],15%
same,Total Cell Count,[2],945
same,Population Apoptotic (%),[3],65%
same,Population Fragmented Nuclei (%),[3],19%
same,Population Healthy Nuclei (%),[3],10%
same,Population Hoechst High Intensity Objects (%),[3],16%
same,Population Membrane Permeable-Phenotype (%),[3],63%
same,Population Mitochondria Different-Phenotype (%),[3],18%
same,Population Mitotic Cells (%),[3],34%
same,Population Normal (%),[3],83%
same,Population Pyknosed Nuclei (%),[3],69%
same,Population Tubulin-Different-Phenotype (%),[3],72%
same,Total Cell Count,[3],124
same,Population Apoptotic (%),[4],76%
same,Population Fragmented Nuclei (%),[4],67%
same,Population Healthy Nuclei (%),[4],3%
same,Population Hoechst High Intensity Objects (%),[4],12%
same,Population Membrane Permeable-Phenotype (%),[4],100%
same,Population Mitochondria Different-Phenotype (%),[4],50%
same,Population Mitotic Cells (%),[4],23%
same,Population Normal (%),[4],87%
same,Population Pyknosed Nuclei (%),[4],29%
same,Population Tubulin-Different-Phenotype (%),[4],100%
same,Total Cell Count,[4],87
same,Population Apoptotic (%),[5],76%
same,Population Fragmented Nuclei (%),[5],25%
same,Population Healthy Nuclei (%),[5],53%
same,Population Hoechst High Intensity Objects (%),[5],13%
same,Population Membrane Permeable-Phenotype (%),[5],7%
same,Population Mitochondria Different-Phenotype (%),[5],85%
same,Population Mitotic Cells (%),[5],23%
same,Population Normal (%),[5],86%
same,Population Pyknosed Nuclei (%),[5],20%
same,Population Tubulin-Different-Phenotype (%),[5],90%
same,Total Cell Count,[5],117
same,Population Apoptotic (%),[6],77%
same,Population Fragmented Nuclei (%),[6],7%
same,Population Healthy Nuclei (%),[6],65%
same,Population Hoechst High Intensity Objects (%),[6],5%
same,Population Membrane Permeable-Phenotype (%),[6],96%
same,Population Mitochondria Different-Phenotype (%),[6],100%
same,Population Mitotic Cells (%),[6],22%
same,Population Normal (%),[6],94%
same,Population Pyknosed Nuclei (%),[6],27%
same,Population Tubulin-Different-Phenotype (%),[6],100%
same,Total Cell Count,[6],948
same,Population Apoptotic (%),[7],79%
same,Population Fragmented Nuclei (%),[7],29%
same,Population Healthy Nuclei (%),[7],10%
same,Population Hoechst High Intensity Objects (%),[7],22%
same,Population Membrane Permeable-Phenotype (%),[7],27%
same,Population Mitochondria Different-Phenotype (%),[7],27%
same,Population Mitotic Cells (%),[7],20%
same,Population Normal (%),[7],77%
same,Population Pyknosed Nuclei (%),[7],59%
same,Population Tubulin-Different-Phenotype (%),[7],54%
same,Total Cell Count,[7],135
same,Population Apoptotic (%),[8],100%
same,Population Fragmented Nuclei (%),[8],40%
same,Population Healthy Nuclei (%),[8],25%
same,Population Hoechst High Intensity Objects (%),[8],11%
same,Population Membrane Permeable-Phenotype (%),[8],100%
same,Population Mitochondria Different-Phenotype (%),[8],100%
same,Population Mitotic Cells (%),[8],0%
same,Population Normal (%),[8],88%
same,Population Pyknosed Nuclei (%),[8],33%
same,Population Tubulin-Different-Phenotype (%),[8],100%
same,Total Cell Count,[8],85
same,Population Apoptotic (%),[9],80%
same,Population Fragmented Nuclei (%),[9],47%
same,Population Healthy Nuclei (%),[9],44%
same,Population Hoechst High Intensity Objects (%),[9],11%
same,Population Membrane Permeable-Phenotype (%),[9],1%
same,Population Mitochondria Different-Phenotype (%),[9],70%
same,Population Mitotic Cells (%),[9],20%
same,Population Normal (%),[9],88%
same,Population Pyknosed Nuclei (%),[9],7%
same,Population Tubulin-Different-Phenotype (%),[9],80%
same,Total Cell Count,[9],143
same,Population Apoptotic (%),[10],0%
same,Population Fragmented Nuclei (%),[10],61%
same,Population Healthy Nuclei (%),[10],38%
same,Population Hoechst High Intensity Objects (%),[10],21%
same,Population Membrane Permeable-Phenotype (%),[10],0%
same,Population Mitochondria Different-Phenotype (%),[10],71%
same,Population Mitotic Cells (%),[10],0%
same,Population Normal (%),[10],78%
same,Population Pyknosed Nuclei (%),[10],0%
same,Population Tubulin-Different-Phenotype (%),[10],86%
same,Total Cell Count,[10],126
same,Population Apoptotic (%),[11],82%
same,Population Fragmented Nuclei (%),[11],48%
same,Population Healthy Nuclei (%),[11],22%
same,Population Hoechst High Intensity Objects (%),[11],28%
same,Population Membrane Permeable-Phenotype (%),[11],31%
same,Population Mitochondria Different-Phenotype (%),[11],22%
same,Population Mitotic Cells (%),[11],17%
same,Population Normal (%),[11],71%
same,Population Pyknosed Nuclei (%),[11],29%
same,Population Tubulin-Different-Phenotype (%),[11],27%
same,Total Cell Count,[11],138
same,Population Apoptotic (%),[12],90%
same,Population Fragmented Nuclei (%),[12],68%
same,Population Healthy Nuclei (%),[12],17%
same,Population Hoechst High Intensity Objects (%),[12],31%
same,Population Membrane Permeable-Phenotype (%),[12],57%
same,Population Mitochondria Different-Phenotype (%),[12],64%
same,Population Mitotic Cells (%),[12],9%
same,Population Normal (%),[12],68%
same,Population Pyknosed Nuclei (%),[12],13%
same,Population Tubulin-Different-Phenotype (%),[12],21%
same,Total Cell Count,[12],115
